CendR NRP1 mod: NRP-1/CendR interaction modulation; O14786; FAM-RPARPAR peptide binding to NRP-1, fluorescence polarization; inhibition, % at 25 µM; 0.85% of 360,000 active; AID 602438;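 active = inhibition or corrected inhibition above about 18%, plus a signal ratio from 0.5 to 1.5, limit read from the data, passing the limit was not always enough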
ATG4B inh: ATG4B (human) cysteine protease inhibition. inhibition, % at 8.33 µM. Q9Y4P1. 0.51% of 340,000 active. ATG4B cleavage of LC3-PLA2, NBD-HPC fluorescence, 1 h; in the data active = inhibition above about 40%
Arr AP2 block: inhibitors of human beta-arrestin and AP2 interaction; FITC-arrestin peptide / GST-AP2 beads, flow cytometry; AP2 beta2 appendage carries R879A mutation; inhibition, % at 10 µM; 0.31% of 340,000 active;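 active = inhibition above a set limit, near 3 SD of compounds lacking own fluorescence, cut at about 54% in these data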;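 also: plate controls were DMSO wells for no effect and 5 µM unlabelled arrestin peptide for full effect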
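test system = AP2 appendage R879A on GSH beads | buffer or medium = PBS plus Tween 20 (0.05%) and BSA (0.1%) | incubation = 12 min plus 1 h, RT | detection = bead flow cytometry, FITC channel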
ABCB6 inh MLPCN: blocks the human ABCB6 transporter; 0.19% of 360,000 active; Q9NP58; AID 602162; K562-ABCB6 porphyrin accumulation, flow cytometry, 1 h; stronger effect = lower value; fluorescence ratio to DMSO, % at 10 µM;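 active = fluorescence ratio to DMSO below 75%, the collection mean minus 3 SD; inconclusive = too few cells collected in the well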;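 also: signal is porphyrin accumulated inside mitochondria; 100% equals median channel fluorescence of DMSO control wells; lower ratio means ABCB6 inhibition with less porphyrin fluorescence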
Target sequence (Q9NP58 whole entry, looked up): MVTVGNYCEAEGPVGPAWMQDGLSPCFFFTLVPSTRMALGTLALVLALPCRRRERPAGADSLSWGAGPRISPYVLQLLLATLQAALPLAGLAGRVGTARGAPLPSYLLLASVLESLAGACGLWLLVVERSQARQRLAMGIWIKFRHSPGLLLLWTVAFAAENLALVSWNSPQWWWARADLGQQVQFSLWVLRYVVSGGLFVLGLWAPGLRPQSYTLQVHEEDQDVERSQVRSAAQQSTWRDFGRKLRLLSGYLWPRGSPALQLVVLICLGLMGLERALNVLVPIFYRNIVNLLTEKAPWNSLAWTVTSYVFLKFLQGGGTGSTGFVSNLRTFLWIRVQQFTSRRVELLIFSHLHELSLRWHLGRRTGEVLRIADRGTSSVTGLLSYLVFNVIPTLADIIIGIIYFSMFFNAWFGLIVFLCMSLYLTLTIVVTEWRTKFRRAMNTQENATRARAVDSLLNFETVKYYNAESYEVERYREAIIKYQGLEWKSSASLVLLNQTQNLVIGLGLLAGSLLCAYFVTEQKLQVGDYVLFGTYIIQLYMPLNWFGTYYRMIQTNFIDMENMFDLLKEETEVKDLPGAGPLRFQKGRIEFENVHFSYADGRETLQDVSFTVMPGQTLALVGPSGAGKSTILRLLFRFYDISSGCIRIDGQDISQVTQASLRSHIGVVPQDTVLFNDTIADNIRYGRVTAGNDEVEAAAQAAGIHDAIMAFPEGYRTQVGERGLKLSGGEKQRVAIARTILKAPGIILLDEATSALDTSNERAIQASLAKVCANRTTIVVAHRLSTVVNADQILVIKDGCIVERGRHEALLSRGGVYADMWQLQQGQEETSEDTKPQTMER
Exocytosis inh: lytic granule exocytosis inhibition. TALL-104 LAMP-1 surface exposure, flow cytometry; cells stimulated with thapsigargin and PMA. inhibition, % at 10 µM. 0.66% of 360,000 active;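 active = inhibition above about 55%, limit read from the data; inconclusive = no clear call, values can overlap the other calls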
Myeloid diff MLP: compounds promoting myeloid differentiation. ER-HoxA9 myeloid progenitors, lysozyme-GFP differentiation, flow cytometry. calls only at 10 µM. 1% of 360,000 active. AID 624256;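 active = normalized GFP-positive differentiation at or above the plate's own cutoff, the solvent-only control mean plus 3 SD; inconclusive = no clear call, values can overlap the other calls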;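 also: cells exposed to compound for four days before flow analysis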
Granule exo CP1: blocks lytic granule exocytosis | shares compounds with Exocytosis inh | 11% of 1,500 active | TALL-104 cells, LAMP-1 externalization, flow cytometry; stimulated with PMA plus thapsigargin | inhibition, % at 10 µM; in the data active = inhibition above about 60%;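 also: 0% = stimulated vehicle wells and 100% = unstimulated wells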
* = called active by the depositor; i = inactive; ? = inconclusive; / = not tested or not shown; + = active, no number. The list is not random: actives were taken first. Their share in the collection is about 3.3%.

SMILES	CendR NRP1 mod	ATG4B inh	Arr AP2 block	ABCB6 inh MLPCN	Exocytosis inh	Myeloid diff MLP	Granule exo CP1
O=c1oc2ccccc2c2c1nc(C(F)(F)F)n2-c1ccccc1	9	3	4	101	67*	i	-3
Cc1c(NC(=O)COc2cccc(Br)c2)c(=O)n(-c2ccccc2)n1C	8	-5	-2	97	70*	i	-4
COc1ccc(N2CCN(c3ncnc4scc(-c5ccc(C)cc5)c34)CC2)cc1	3	-10	37	91	80*	/	-12
COc1ccc(N/C=C/C(=O)c2cc(OC)c(OC)c(OC)c2)cc1	0	-4	-2	102	57*	?	-11
CCOc1ccc(OCC)c(NC(=O)CN(c2ccc(OC)cc2)S(=O)(=O)c2c(C)noc2C)c1	2	2	22	104	57*	i	-5
CN(CC(=O)NCc1ccccc1F)S(=O)(=O)c1ccc(Cl)cc1	2	4	-2	95	6	i	/
Cc1cccc(NC(=O)c2c(O)c3ccccc3n(C)c2=O)c1	1	2	7	84	-24	i	/
COc1ccc(NC(=O)N(C2CCCCC2)C2CCN(C(C)C)CC2)c(OC)c1	1	-2	12	97	70*	i	-12
Cc1ccc(NC(=O)CSc2nc(=O)n(Cc3ccncc3)c3c2CCC3)c(C)c1	-5	3	13	101	59*	i	-4
COc1ccc(NS(=O)(=O)c2ccc3oc(SC)nc3c2)cc1	5	2	-19	96	0	i	/
c1ccc2c(N3CCCC3)nc(-c3ccncc3)nc2c1	-6	-5	12	111	60*	i	-2
O=C(NCCOC(=O)c1ccc(C(=O)OCCNC(=O)c2ccccc2)o1)c1ccccc1	-5	-5	18	104	3	i	/
CC1CC(C)(C)Nc2ccc(OC(=O)c3ccco3)cc21 (centres undefined)	-1	-10	6	114	82*	?	-11
COc1ccc(F)cc1CN1CCN(c2ncnc3scc(-c4ccccc4)c23)CC1	3	-2	5	98	70*	i	10
O=C(CCCC(=O)N/N=C\c1ccccn1)N/N=C\c1ccccn1	-5	-4	41	98	-3	i	/
COc1cccc(Oc2cnc(N)nc2-c2ccc(OC)cc2O)c1	17	-10	21	95	8	i	/
C=C1CC2(OC1=O)c1ccccc1CCc1ccccc12	-7	-6	8	97	90*	?	-10
O=C(CSc1nc2ccccc2[nH]1)Nc1cc(C(F)(F)F)ccc1N1CCOCC1	13	-17	-34	97	62*	i	-3
Cc1cc(C)c(NC(=O)CS)c(Cl)c1	4	-5	26	89	2	i	/
COc1ccc(S(=O)(=O)c2c(O)cc(C)c(NS(=O)(=O)c3ccccc3)c2C)cc1	1	21	0	101	70*	i	-5
O=c1cnc2ccccc2n1Cc1ccccc1	0	/	/	99	0	i	/
Cn1c(CN2CCOCC2)nnc1SCC(=O)Nc1ccc([N+](=O)[O-])cc1O	7	2	-4	106	14	i	/
Cc1cc(NS(=O)(=O)c2ccc(NC(=O)CCCOc3ccccc3C)cc2)no1	4	3	3	96	0	i	/
CS(=O)(=O)N1CCN(C(=O)c2cc(-c3cccnc3)nc3ccc(Cl)cc23)CC1	-5	-3	0	100	-2	i	/
Cc1ccc(C(c2nnnn2Cc2cccs2)N2CCN(Cc3ccc4c(c3)OCO4)CC2)cc1 (centres undefined)	11	-10	25	96	60*	i	9
SMILES	CendR NRP1 mod	ATG4B inh	Arr AP2 block	ABCB6 inh MLPCN	Exocytosis inh	Myeloid diff MLP	Granule exo CP1
O=C(Nc1sc2c(c1C(=O)NCc1ccco1)CCCC2)c1ccc2c(c1)OCO2	-12	30	15	98	59*	i	-2
Cc1cnc(NC(=O)CCCSc2nc3ccccc3s2)s1	-14	-12	8	96	3	i	/
CC(=O)Nc1cccc(-n2c(=O)n(Cc3ccccc3)c(=O)c3[nH]cnc32)c1	3	0	10	98	56*	i	-4
CC(C)C(O)(C#CCN1CCCCCC1)c1ccccc1 (centres undefined)	-6	-10	8	98	-4	i	/
COc1cccc(CN2CCC2(C)C(=O)Nc2cccc3cccnc23)c1OC (centres undefined)	-3	/	/	98	-3	i	/
CC(c1ccccc1)n1c(-c2ccccc2F)n[nH]c1=S (centres undefined)	3	-1	-1	96	-6	i	/
Cc1cccc(S(=O)(=O)Nc2ccc(S(=O)(=O)Nc3nccs3)cc2)c1	-4	-1	1	91	61*	i	-16
CCCn1c(SCC(=O)NCc2ccc(F)cc2)n[nH]c1=O	-8	-2	8	98	4	i	/
CCOc1ccc(C(=O)Nc2ccc3nc(N4CCN(CC)CC4)cc(C)c3c2)cc1	-6	-4	23	92	63*	i	-6
CCN(Cc1ccccc1)S(=O)(=O)c1ccc(C(=O)N(CCCN(C)C)c2nc3cc4c(cc3s2)OCO4)cc1	-5	8	-6	105	66*	i	55
CCOC(=O)[C@]12CCC=C1N(CCC1=CCCCC1)C(=O)[C@H](CC(=O)N1CCN(C(=O)c3ccco3)CC1)C2	14	/	/	96	3	i	/
O=[N+]([O-])c1ccc2nc(/C=C/c3ccc(Cl)cc3)[nH]c2c1	-20	-21	5	95	91*	i	88*
CCOc1ccc(CCNC(=O)CN2C(=O)CCSc3ccccc32)cc1OCC	5	-7	0	97	96*	i	-4
COc1ccc2c(CC(=O)OCC(=O)NC(=O)c3cccn3C)coc2c1	-4	30	17	103	-4	i	/
Cc1c(N=N/C(C(=O)Nc2ccccc2)=C(/O)c2ccccc2)c(=O)n(-c2ccccc2)n1C	-58	25	18	109	1	i	/
COc1ccc2noc3c2c1C(=O)c1ccccc1-3	133	-47	4	346	88*	+	23
O=C(c1cc(COc2c(F)cccc2F)on1)N1CCC(c2ccncc2)CC1	-7	-1	-4	96	86*	i	-15

High-throughput results: PubChem BioAssay, several laboratories
